# Shown is part of a subset that was picked to be rich in hits.
# CHOP UPR activ – apoptotic UPR (CHOP) activation. CHO-CHOP luciferase reporter, luminescence; percent of tunicamycin response over DMSO baseline. activation, % at 10 µM. 330,000 tested, 0.34% active. AID 449763;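 active = at 10 µM dose, activation of 40% or more, normalized to positive control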;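 note: 100% = tunicamycin at 10 µg/mL and 0% = DMSO alone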
#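 Test system: CHO CHOP reporter cells. Input: 500 CHO-CHOP cells per well. Medium: F12 with 10% FBS. Technique: luciferase luminescence. Measure: percent activation relative to tunicamycin control. Dosing: 10 µM compound, 0.5% DMSO. Timing: 16-18 h cell attachment, then 6 h compound exposure, 37 °C.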
# Dynein transport – blocks dynein driven cargo transport along microtubules; z-score, hits read low; 3617.4 mouse cells, GR-EGFP nuclear translocation imaging; test concentration mostly 20 µM; stimulated with dexamethasone, 1 µM; hits give low values; 220,000 tested, 0.47% active;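 active = plate z-score of nuclear minus cytoplasmic receptor signal below a set negative limit, without overly bright fluorescence or cell loss, cut at about -3.5 in these data, passing the limit was not always enough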;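 note: z-score of nuclear minus cytoplasmic ring GR-EGFP intensity difference per well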
#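 Buffer or medium: Induction medium lacking tetracycline, stripped serum | Also added: Dexamethasone agonist, 1.0 µM final, for 30 min | Timing: 48 h induction, 1 h compound, 30 min dex at 37 °C | Detection: Formaldehyde fixation, Hoechst nuclear stain, 10x automated fluorescence imaging | Measure: Nuclear versus cytoplasmic GR-EGFP signal, averaged per well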
# CHOP inhibitor – blocks CHOP induction under ER stress | CHO-K1 CHOP-promoter luciferase, tunicamycin-induced, 15-18 h | 220,000 tested, 3.8% active | inhibition, % at 10 µM | AID 2732;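 active = compounds that reduced the stress-induced luciferase reporter signal by more than about 70% of percent inhibition, limit read from the data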;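 note: 0% = tunicamycin plus vehicle and 100% = wells without tunicamycin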
# B2AR ag – agonists of human beta-2 adrenergic receptor inducing internalization. AID 504454. P07550. 340,000 tested, 0.43% active. response, % (concentration not given with the values). Am2.2-beta2AR cells, FAP receptor internalization, flow cytometry;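 active = response above a set limit, near 3 SD of response in nonfluorescent compounds, cut at about 42% in these data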
# pCIP destab – lowers stability of the mouse p/CIP coactivator protein | Q05BA5 | F442A p/CIP-EGFP cells, EGFP fluorescence, 16 h | decrease of EGFP signal, % at 10 µM | 290,000 tested, 0.01% active | AID 1984;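 active = EGFP signal decrease of at least 30% at 10 µM or well 3 SD below plate mean, unless failing retest; inactive = the rest, including hits failing retest or dose response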
# Target sequence (Q05BA5 1-1403): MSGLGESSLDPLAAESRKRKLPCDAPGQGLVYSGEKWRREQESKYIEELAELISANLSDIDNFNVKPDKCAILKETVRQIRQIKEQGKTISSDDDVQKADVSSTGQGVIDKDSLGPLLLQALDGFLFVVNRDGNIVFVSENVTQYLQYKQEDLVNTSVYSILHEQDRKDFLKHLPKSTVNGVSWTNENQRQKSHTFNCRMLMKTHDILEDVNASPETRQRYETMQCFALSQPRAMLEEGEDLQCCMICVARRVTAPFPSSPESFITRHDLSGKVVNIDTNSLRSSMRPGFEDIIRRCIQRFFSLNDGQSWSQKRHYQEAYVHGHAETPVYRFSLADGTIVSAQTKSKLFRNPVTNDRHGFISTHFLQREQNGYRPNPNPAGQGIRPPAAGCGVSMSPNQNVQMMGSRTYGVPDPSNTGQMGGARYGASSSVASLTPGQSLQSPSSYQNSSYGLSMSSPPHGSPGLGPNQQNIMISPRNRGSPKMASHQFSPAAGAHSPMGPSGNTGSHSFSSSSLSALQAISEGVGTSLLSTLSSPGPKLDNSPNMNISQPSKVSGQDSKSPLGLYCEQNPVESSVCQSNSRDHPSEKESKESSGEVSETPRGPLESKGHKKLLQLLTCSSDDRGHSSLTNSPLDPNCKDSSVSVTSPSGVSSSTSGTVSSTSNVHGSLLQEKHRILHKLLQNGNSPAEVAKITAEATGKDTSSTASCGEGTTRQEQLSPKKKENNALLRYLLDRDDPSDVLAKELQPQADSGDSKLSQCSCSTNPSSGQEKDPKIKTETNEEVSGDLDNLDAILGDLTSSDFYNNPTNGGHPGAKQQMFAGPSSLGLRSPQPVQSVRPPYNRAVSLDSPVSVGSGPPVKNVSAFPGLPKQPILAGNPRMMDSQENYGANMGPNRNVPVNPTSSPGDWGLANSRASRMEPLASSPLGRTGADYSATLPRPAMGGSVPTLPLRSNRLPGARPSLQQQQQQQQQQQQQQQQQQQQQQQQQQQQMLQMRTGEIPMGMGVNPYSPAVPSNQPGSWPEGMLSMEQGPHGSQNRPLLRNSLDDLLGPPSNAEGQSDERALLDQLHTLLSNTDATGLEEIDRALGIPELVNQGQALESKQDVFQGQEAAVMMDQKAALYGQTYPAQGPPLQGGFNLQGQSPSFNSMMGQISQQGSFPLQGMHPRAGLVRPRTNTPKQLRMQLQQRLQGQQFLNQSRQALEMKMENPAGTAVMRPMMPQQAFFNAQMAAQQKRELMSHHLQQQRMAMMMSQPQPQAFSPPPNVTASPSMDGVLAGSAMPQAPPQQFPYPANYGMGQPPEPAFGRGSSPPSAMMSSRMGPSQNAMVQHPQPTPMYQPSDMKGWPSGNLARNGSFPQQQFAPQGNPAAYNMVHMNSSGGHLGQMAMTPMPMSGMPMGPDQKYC
# XBP1 UPR activ – activators of adaptive arm of unfolded protein response (XBP1). CHO-XBP1 luciferase reporter, IRE1-XBP1 UPR activation, luminescence; percent of tunicamycin response, DMSO as zero. activation, % at 20 µM. 330,000 tested, 0.33% active;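 active = versus positive control, 20 µM dose yields 30% or more activation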;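 note: 100% = tunicamycin at 10 µg/mL and 0% = DMSO only wells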
#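 Material: IRE1-XBP1 luciferase reporter CHO line / Quantity: one thousand reporter cells per well / Buffer or medium: F12 with 10% serum / Compound: 20 µM single concentration, DMSO 1% / Times: 6 h treatment, 37 °C / Detection: Steady-Glo luciferase glow luminescence, 10 min after reagent addition / Benchmarks: tunicamycin high, DMSO low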
# * marks the source's active call; other numbers are inactive results; · = no result given.
SMILES,CHOP UPR activ,Dynein transport,CHOP inhibitor,B2AR ag,pCIP destab,XBP1 UPR activ
CC(C)(C)NC(=O)C1CCN(C(=O)c2ccc(Br)cc2)CC1,-2,-0.92,-2,-2,6,1
COc1ccccc1N1CCN(CCCN2C(=O)C3CCCN3C2=O)CC1 (stereo unspecified),·,·,·,0,·,·
CCCCn1c(=O)[nH]c2ccccc21,-2,0.081,15,-4,-8,-3
Brc1ccc(COn2ccnc2)cc1,·,1.1,34,-6,1,·
O=C(Cc1ccc(Br)cc1)OCC(=O)c1ccc[nH]1,5,·,·,0,·,-2
CC(/C=N/N1C(=O)CSC1=S)=C\c1ccccc1,0,0.27,13,0,-7,4
CC(C)CN(CC(C)C)CC(O)COc1ccccc1Br (stereo unspecified),0,-0.31,85*,-3,-11,-1
COc1ccc(-c2cc(C(F)(F)F)nc(SCC(=O)NCc3cccs3)n2)cc1,-1,0.082,70*,-19,-4,0
COc1ccc(NC(=O)Cn2nnc(C(=O)NCc3ccccc3OC)c2N)cc1Cl,0,0.21,72*,-4,-8,3
O=C(N/N=C\c1ccc([N+](=O)[O-])s1)c1cncc(Br)c1,4,-0.55,95*,-4,-28,-1
O=C1NN(c2ccccc2)C(=O)/C1=C/c1ccc(Sc2cccc3ccccc23)o1,6,-1.2,104*,8,1,3
O=C(Cc1ccc(F)cc1)N1CCC(N2CCC(C(=O)N3CCOCC3)CC2)CC1,-1,0.94,-24,-4,-12,-2
O=C(N/N=C/c1ccc(O)cc1O)NC12CC3CC(CC(C3)C1)C2,4,·,·,44*,-1,6
CCOC(=O)C1(CCOc2ccccc2)CCN(Cc2ccc(OC)c(COC)c2)CC1,2,·,·,6,-2,-2
O=C(Cn1nnc(-c2ccccc2NC(=O)c2ccco2)n1)Nc1ccccc1,1,0.48,85*,-8,4,2
CC1=CC(C)(C)N(C(=O)Nc2ccccc2)c2ccccc21,2,0.21,2,7,11,-1
CCOC(=O)c1c(C)n(C(=O)c2ccco2)c(=O)n1C(=O)c1ccco1,-1,0.088,85*,8,-7,-1
Cc1nn(Cc2ccc(Cl)cc2Cl)c(Cl)c1/C=C/C(=O)OCC(=O)NCC(F)(F)F,-4,-0.67,77*,-2,8,-4
C#CCOCCOCCOCCNc1nc(N2CCN(C(=O)[C@H](Cc3ccc(O)cc3)n3cc([C@@H](N)C(C)CC)nn3)CC2)nc(N2CCN(C(=O)[C@H](Cc3cc4ccccc4[nH]3)n3cc([C@@H](N)C(C)CC)nn3)CC2)n1 (stereo partly specified),1,0.99,7,58*,-5,-4
O=C(NC(Nc1nc2ccc([N+](=O)[O-])cc2s1)(C(F)(F)F)C(F)(F)F)c1cccnc1,1,0.018,90*,21,2,0
CC1CN(C(=S)Nc2ccccc2C(F)(F)F)CC(C)O1 (stereo unspecified),2,·,·,-4,7,-1
O=C(COC(=O)c1ccccc1[N+](=O)[O-])Nc1nnc(-c2ccccc2)o1,0,·,·,3,·,-2
CC(/C=N/NC(=O)CSc1ccccn1)=C\c1ccc(C(C)C)cc1,3,1.5,59,2,-14,-1
CCCn1c(C)nc2c(c1=O)c1nc3ccccc3nc1n2CCc1ccccc1,·,0.2,·,·,·,·
COc1cccc(CNCCO)c1OCc1ccccc1Cl,-1,0.98,22,-4,-5,-2
SMILES,CHOP UPR activ,Dynein transport,CHOP inhibitor,B2AR ag,pCIP destab,XBP1 UPR activ
CCC1CO/C(=C(\C(Cl)=C(Cl)Cl)[N+](=O)[O-])N1 (stereo unspecified),1,-2.3,79*,12,-2,-1
COc1ccccc1NC(=S)NC(=O)CCCOc1ccc(Cl)cc1Cl,-1,-0.62,77*,6,-5,-1
O=[N+]([O-])CC(c1ccccc1)c1c[nH]c2ccccc12 (stereo unspecified),2,·,·,2,·,1
CCCCCCCN(c1ccccc1)[C@@H]1C[C@H]2CCCC(=O)N3CC[C@@H](C1)[C@@H]23,·,·,·,91*,·,·
Cc1ccccc1N(CC(=O)NCC1CCCO1)C(=O)CCC(=O)Nc1nccs1 (stereo unspecified),0,·,·,-2,-1,-5
O=C(c1cccc(F)c1)N1CCN=C1SCc1cccnc1,-2,3.2,86*,3,-7,-2
CC1(C)NC(=O)N(CC(=O)N2CCN(S(=O)(=O)c3ccccc3C(F)(F)F)CC2)C1=O,0,·,·,2,·,-2
O=c1[nH][nH]c(-c2ccccc2)c1-c1ccccc1,·,·,·,3,·,·
CC(NC(=O)c1cc(COc2cccc(C(F)(F)F)c2)on1)c1nccs1 (stereo unspecified),5,·,·,3,-5,-2
CC(C)C(NC(=O)/C=C/c1cccc([N+](=O)[O-])c1)C(C)C,-2,-0.27,24,-9,7,-3
O=C(N/N=C/c1ccccc1)c1c(O)c2ccccc2[nH]c1=O,3,-0.48,78*,3,12,0
OCC1(CO)CCCC(CO)(CO)C1O,·,·,·,2,·,·
COc1ccc(NC(C)=O)cc1NC(=O)CN1CCN(S(=O)(=O)c2ccc(C(C)C)cc2)CC1,-3,-0.86,73*,9,-1,-2
OCCC1CN(Cc2ccc3cc(Cl)ccc3n2)CCN1Cc1ccsc1 (stereo unspecified),3,-0.86,48,-4,-9,-1
COC(=O)c1c(C(C)=O)c(C)n(C)c1C,0,-0.3,18,6,-9,2
Cc1ccc2cc3c(NC(=O)C(C)C)nn(C)c3nc2c1,-2,-0.48,78*,-1,1,0
Cc1[nH]n(-c2ccc(F)cc2)c(=O)c1/C=N/c1sc2c(c1C#N)CCCC2,-1,0.91,90*,8,-5,-3
Fc1cc(NC(=S)NCc2ccc(CNC(=S)Nc3ccc(Cl)c(F)c3)cc2)ccc1Cl,6,0.63,84*,3,-10,-1
C/C(=N\Nc1nc(N2CCCCCC2)nc(N2CCCCCC2)n1)c1ccccc1,1,-1.2,48,18,13,2
CCOC(=O)C1=C(COc2ccc(C)cc2)NC(=O)NC1c1cc(C)ccc1C (stereo unspecified),1,-0.41,90*,-3,-14,5
Cc1ccc2oc(=O)n(CCOc3ccccc3Cl)c2c1,0,0.49,93*,15,-19,0
O=S(=O)(NCc1cc(-c2ccccc2)no1)c1ccccc1Cl,-1,0.1,18,0,-4,-3
COc1cccc(OC)c1C1=CC(=O)C[C@H](c2ccc3c(c2)OCO3)C1,-2,·,·,-4,·,1
OC1(c2cccc(C(F)(F)F)c2)CCN(c2ncnc3c2[nH]c2ccccc23)CC1,3,-0.45,71*,-17,·,2
